A short description of data set [1]: Solubility at pH 7.4 was determined. The data set is classed as physicochemical. Particulars: buffer. In short, it runs like this:
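Aqueous solubility of the inhibitors measured at pH 7.4, reported in mg/mL.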

Data set [2] concerns the target T1, Coagulation factor XIII A chain (Homo sapiens, UniProt P00488).
T1 sequence (P00488 whole entry): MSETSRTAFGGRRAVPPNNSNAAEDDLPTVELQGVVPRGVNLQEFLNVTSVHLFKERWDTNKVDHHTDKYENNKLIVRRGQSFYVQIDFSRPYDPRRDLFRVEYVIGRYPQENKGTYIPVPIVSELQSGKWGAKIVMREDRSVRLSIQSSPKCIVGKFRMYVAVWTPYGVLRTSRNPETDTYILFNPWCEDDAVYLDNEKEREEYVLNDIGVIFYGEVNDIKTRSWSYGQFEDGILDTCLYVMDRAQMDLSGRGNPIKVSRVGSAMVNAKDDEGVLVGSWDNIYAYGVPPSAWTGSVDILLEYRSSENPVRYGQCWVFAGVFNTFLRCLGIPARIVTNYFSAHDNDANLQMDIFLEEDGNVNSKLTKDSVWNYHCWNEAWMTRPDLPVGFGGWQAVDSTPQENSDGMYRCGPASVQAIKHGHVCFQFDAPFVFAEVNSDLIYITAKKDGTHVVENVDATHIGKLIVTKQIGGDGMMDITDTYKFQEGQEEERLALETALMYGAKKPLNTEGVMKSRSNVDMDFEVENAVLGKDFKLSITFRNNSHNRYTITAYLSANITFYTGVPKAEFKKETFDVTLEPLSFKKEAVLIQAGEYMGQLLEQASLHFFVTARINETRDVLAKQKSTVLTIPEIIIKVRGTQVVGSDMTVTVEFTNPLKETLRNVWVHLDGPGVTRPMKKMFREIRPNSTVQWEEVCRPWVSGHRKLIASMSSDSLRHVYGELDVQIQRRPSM
Briefly: In vitro inhibitory concentration of compound against factor XIIIa.

Another data set relates to Cell line. In words: Concentration causing reduction in fibrin gamma-chain cross-linking in platelet-depleted human plasma. The data set is classed as functional.

Converted amounts (≈) assume the structure as drawn.

Broadly, the solubility is the concentration that dissolves in the medium under given conditions. A lower solubility goes with little dissolved substance. For the compound `O=C(O)CN(CCCCCCNS(=O)(=O)c1ccccc1[N+](=O)[O-])c1nsc2nccn12`, the solubility in data set [1] came out at 380 µg/mL (≈ 787 µM).

A word on the IC50: it is the midpoint of a concentration-inhibition curve. For `O=[N+]([O-])c1ccc(S(=O)(=O)NCCCCCCNc2n[s+]c3[n-]ccn23)cc1`, the concentration for half-maximal inhibition (IC50) in data set [2] stood at 0.91 µM.

In the case of `O=[N+]([O-])c1ccccc1S(=O)(=O)NCCCCCCNc1nsc2nccn12`, the Concentration in the data set on Cell line worked out at 160 µM.

Turning to `O=[N+]([O-])c1ccccc1S(=O)(=O)NCCCCCCNc1ncccc1[N+](=O)[O-]`, the IC50 in data set [2] is 170 µM.

The values above are taken from ChEMBL document CHEMBL1145208, “3-Substituted imidazo[1,2-d][1,2,4]-thiadiazoles: a novel class of factor XIIIa inhibitors” (J Med Chem, 2005).
